The results in this text go back to ChEMBL document CHEMBL1147726, “Prodrug forms of N-[(4-deoxy-4-amino-10-methyl)pteroyl]glutamate-gamma-[psiP(O)(OH)]-glutarate, a potent inhibitor of folylpoly-gamma-glutamate synthetase: synthesis and hydrolytic stability” (J Med Chem, 2006).

A short description of data set [1]: Half life of hydrolysis rate in phosphate buffer at pH 8.0. It is filed as ADME. In outline: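 Prodrug was diluted into 20 mM phosphate buffer, pH 8.0, containing 5% DMSO, with serial dilutions made in the same phosphate. Loss of the parent ester and formation of products were monitored over time by HPLC (UV at 254 and 310 nm). t = 0 is autosampler injection. Ester decay was fit to pseudo-first-order kinetics to give the half-life.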

For data set [2], the system named is CHO. Put plainly: Cytotoxicity against R2 mutant cells derived from CHO cells with reduced expression of RFC. The conditions noted are these: Cricetulus griseus. It is filed as functional, cell-based. In outline: (§1)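 CHO-derived cells grown in RPMI 1640 medium and exposed continuously to compound for 72 h. Serial dilutions were made in DMSO. Viability was read with a CellTiter-Blue assay. IC50 was taken from dose-response curves over 1 nM to 1 µM.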

The subject of data set [3] is CHO. Put plainly: Cytotoxicity against Pro3 cells derived from CHO cells with fully functional reduced folate carrier. The settings on record: Cricetulus griseus. It is filed as cell-based. In outline: as §1
Data set [4] has as its system CHO. Put plainly: Cytotoxicity in RFC deficient 43-10 cells derived from CHO cells transfected with human RFC cDNA. It is filed as functional, cell-based. The conditions noted are these: Cricetulus griseus. In outline: as §1
Data set [5] in a line: Half life of hydrolysis rate in RPMI-1640 medium at pH 8.0. It is filed as ADME. In outline: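 Prodrug stock was diluted into RPMI-1640 cell medium (pH 8.0) and filtered, and disappearance of the ester was followed by HPLC with UV detection at 254 and 310 nm. t = 0 is the time the autosampler injected the sample. The half-life was determined from the HPLC data.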

`COC(=O)CCC(CP(=O)(O)CCC(NC(=O)c1ccc(N(C)Cc2cnc3nc(N)nc(N)c3n2)cc1)C(=O)OC)C(=O)OC` (configuration not stated) returned a half-life in data set [1] of over 100 h. Also, the IC50 in the data set on CHO [2] is over 1 µM; in the data set with CHO [3] it was 0.5 µM; in the data set with CHO [4], 0.3 µM.
Regarding `CN(Cc1cnc2nc(N)nc(N)c2n1)c1ccc(C(=O)NC(CCP(=O)(O)CC(CCC(=O)O)C(=O)O)C(=O)O)cc1` (configuration not stated), the IC50 with CHO [2], in the data set with CHO [3] and with CHO [4] was over 1 µM throughout.
Consider `CN(Cc1cnc2nc(N)nc(N)c2n1)c1ccc(C(=O)NC(CCP(=O)(O)CC(CCC(=O)OCOC(=O)C(C)(C)C)C(=O)OCOC(=O)C(C)(C)C)C(=O)OCOC(=O)C(C)(C)C)cc1` (configuration not stated), for which the figures for the half-life in data set [5] and in data set [1] were 3 h and 8 h, respectively. For the same compound, the IC50 turned out to be 0.35 µM in the data set with CHO [2], 0.7 µM with CHO [3] and 0.25 µM in the data set with CHO [4].
For `COP(=O)(CCC(NC(=O)c1ccc(N(C)Cc2cnc3nc(N)nc(N)c3n2)cc1)C(=O)OCOC(=O)C(C)(C)C)CC(CCC(=O)OCOC(=O)C(C)(C)C)C(=O)OCOC(=O)C(C)(C)C` (configuration not stated) the same measures were 1 h, 3 h, over 1 µM, over 1 µM and 0.8 µM.
